Data: ChEMBL document CHEMBL5034012, “Procainamide-SAHA Fused Inhibitors of hHDAC6 Tackle Multidrug-Resistant Malaria Parasites” (J Med Chem, 2021)
The source made the active and inactive calls. No cut-off for these calls is given here.

What was measured:
Plasmodium falciparum [1] = assay: Antiplasmodial activity against ring stage Plasmodium falciparum 3D7 assessed as defective parasite division at 10 times IC50 concentration incubated for 24 hrs by transmission electron microscopy; type: functional, organism-based
In short: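 Harvested with Plasmagel and fixed in 4% PFA/0.1% glutaraldehyde. Gelatin-embedded; 60nm ultrathin sections. Anti-H3 (1/100) labelled with 10nm protein A-gold. Stained with methylcellulose/0.4% uranyl acetate and imaged by TEM at 120 kV.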

Plasmodium falciparum [2] = assay: Antiplasmodial activity against Plasmodium falciparum stage IIb-III gametocytes assessed as abnormal morphology by measuring fragile like extensions at highest concentration measured after 72 hrs using Geimsa staining based assay; type: functional
In short: (§1)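 Day-4 stage IIb-III gametocytes (asexuals removed by N-acetyl glucosamine), about 1% gametocytemia at 2% hematocrit, treated 72h at 10, 5, 1 or 0.5 µM against 0.1% DMSO. Then washed and recultured with daily medium changes. Morphology and parasitemia scored daily on Giemsa-stained thin smears.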

Plasmodium falciparum [3] = assay: Antiplasmodial activity against Plasmodium falciparum 3D7 assessed as DNA damage in trophozoite stage measured upto 72 hrs using Geimsa stain based parasite reduction rate assay; type: functional, organism-based; conditions: time hrs <=72
Plasmodium falciparum [4] = assay: Antiplasmodial activity against Cambodian multidrug-resistant Plasmodium falciparum isolate incubated for 96 hrs measured by SYBR Green 1 assay; type: functional, organism-based
In short: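 Cambodian isolates chosen by multidrug-resistance pattern, 10 per resistance type. Ring-synchronized cultures at 2% hematocrit and 1% starting parasitemia; 11-point 2-step dilutions from 500nM; 96h incubation, then SYBR-green I read-out. Mefloquine and monodesethylamodiaquine served as positive controls. Triplicate wells, one biological replicate per isolate.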

Histone deacetylase 3 = Histone deacetylase 3 (Homo sapiens, UniProt O15379); assay: Inhibition of human recombinant HDAC3 using Tosyl-Gly-ProLys(Ac)-AMC as substrate measured after 60 mins by fluorescence assay
Chain of Histone deacetylase 3 (O15379 whole entry): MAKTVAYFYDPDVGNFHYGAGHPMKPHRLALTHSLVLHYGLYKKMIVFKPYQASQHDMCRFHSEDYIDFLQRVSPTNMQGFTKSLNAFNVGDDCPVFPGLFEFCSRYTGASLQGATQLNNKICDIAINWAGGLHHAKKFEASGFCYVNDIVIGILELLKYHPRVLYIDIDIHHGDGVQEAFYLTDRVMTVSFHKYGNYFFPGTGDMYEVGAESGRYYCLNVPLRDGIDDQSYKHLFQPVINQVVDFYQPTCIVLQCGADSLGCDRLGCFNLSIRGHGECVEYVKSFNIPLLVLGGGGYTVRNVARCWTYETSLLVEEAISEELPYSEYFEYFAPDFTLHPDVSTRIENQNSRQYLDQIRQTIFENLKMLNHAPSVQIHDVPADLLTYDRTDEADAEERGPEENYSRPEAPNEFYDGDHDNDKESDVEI

Plasmodium falciparum [5] = assay: Antiplasmodial activity against synchronized ring stage Plasmodium falciparum 3D7 assessed as parasite reduction over one cycle upto 48 hrs at 10 times IC50 concentration; type: functional; conditions: time hrs <=48
In short: (§2)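 3D7 culture of mostly rings exposed to drug for 6, 24, 48, 72 or 96h. Then washed, serially diluted 1/3 in fresh RBC and grown 3 weeks. Growth read by SYBR-green I. Number of wells with growth used to back-calculate viable parasites at each time point and derive growth parameters. One experiment, run in duplicate.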

Plasmodium falciparum [6] = assay: Antiplasmodial activity against asynchronous asexual culture of Plasmodium falciparum NF54 assessed as parasite growth inhibition; type: functional, organism-based
In short: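 Asynchronous asexual NF54 cultures exposed to 7-point, 2-step serial dilutions starting at 500nM. DHA served as positive control, DMSO as negative. IC50 interpolated from three independent experiments run in triplicate.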

[7] = target: T1, Protein deacetylase HDAC6 (Homo sapiens, UniProt Q9UBN7); assay: Inhibition of human recombinant HDAC6 using Tosyl-Gly-ProLys(Ac)-AMC as substrate measured after 60 mins by fluorescence assay
T1 sequence (Q9UBN7 whole entry): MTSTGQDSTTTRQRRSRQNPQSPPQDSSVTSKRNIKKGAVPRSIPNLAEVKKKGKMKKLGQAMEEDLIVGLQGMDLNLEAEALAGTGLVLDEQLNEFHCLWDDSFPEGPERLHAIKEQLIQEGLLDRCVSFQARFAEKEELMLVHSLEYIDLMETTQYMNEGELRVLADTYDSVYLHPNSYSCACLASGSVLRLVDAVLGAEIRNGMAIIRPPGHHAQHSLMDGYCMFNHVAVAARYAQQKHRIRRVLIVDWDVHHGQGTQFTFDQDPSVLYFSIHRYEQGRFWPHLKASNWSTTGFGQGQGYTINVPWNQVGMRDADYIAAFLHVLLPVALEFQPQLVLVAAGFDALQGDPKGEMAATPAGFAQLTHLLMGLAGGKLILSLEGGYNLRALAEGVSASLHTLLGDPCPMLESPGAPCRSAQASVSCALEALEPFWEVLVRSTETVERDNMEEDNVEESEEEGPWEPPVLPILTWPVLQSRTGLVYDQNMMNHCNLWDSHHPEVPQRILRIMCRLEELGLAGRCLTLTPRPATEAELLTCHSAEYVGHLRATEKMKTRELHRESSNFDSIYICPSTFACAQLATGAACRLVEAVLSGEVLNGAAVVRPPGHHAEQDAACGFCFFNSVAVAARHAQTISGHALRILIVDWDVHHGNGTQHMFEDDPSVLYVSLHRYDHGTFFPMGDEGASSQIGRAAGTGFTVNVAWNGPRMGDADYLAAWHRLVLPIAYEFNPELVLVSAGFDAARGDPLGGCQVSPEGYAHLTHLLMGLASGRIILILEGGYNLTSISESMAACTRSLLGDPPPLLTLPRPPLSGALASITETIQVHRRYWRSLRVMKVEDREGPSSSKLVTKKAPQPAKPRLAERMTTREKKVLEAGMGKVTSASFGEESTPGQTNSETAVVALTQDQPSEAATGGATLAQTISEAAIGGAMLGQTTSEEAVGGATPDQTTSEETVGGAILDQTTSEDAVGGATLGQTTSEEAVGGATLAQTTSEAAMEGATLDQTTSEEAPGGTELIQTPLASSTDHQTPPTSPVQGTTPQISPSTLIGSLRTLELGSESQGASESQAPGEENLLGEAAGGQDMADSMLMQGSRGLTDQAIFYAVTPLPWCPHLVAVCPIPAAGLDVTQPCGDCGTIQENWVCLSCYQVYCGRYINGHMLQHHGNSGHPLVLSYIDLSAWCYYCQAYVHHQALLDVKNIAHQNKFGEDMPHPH

Plasmodium falciparum [8] = assay: Antiplasmodial activity against Plasmodium falciparum stage IIb-III gametocytes assessed as abnormal morphology by measuring rounded/swollen at highest concentration measured after 72 hrs using Geimsa staining based assay; type: functional; in short: as §1
HepG2 = assay: cells; type: functional, cell-based; conditions: Homo sapiens, HepG2, 72 h
Histone deacetylase 1 = Histone deacetylase 1 (Homo sapiens, UniProt Q13547); assay: Inhibition of human recombinant HDAC1 using Tosyl-Gly-ProLys(Ac)-AMC as substrate measured after 60 mins by fluorescence assay
Chain of Histone deacetylase 1 (Q13547 whole entry): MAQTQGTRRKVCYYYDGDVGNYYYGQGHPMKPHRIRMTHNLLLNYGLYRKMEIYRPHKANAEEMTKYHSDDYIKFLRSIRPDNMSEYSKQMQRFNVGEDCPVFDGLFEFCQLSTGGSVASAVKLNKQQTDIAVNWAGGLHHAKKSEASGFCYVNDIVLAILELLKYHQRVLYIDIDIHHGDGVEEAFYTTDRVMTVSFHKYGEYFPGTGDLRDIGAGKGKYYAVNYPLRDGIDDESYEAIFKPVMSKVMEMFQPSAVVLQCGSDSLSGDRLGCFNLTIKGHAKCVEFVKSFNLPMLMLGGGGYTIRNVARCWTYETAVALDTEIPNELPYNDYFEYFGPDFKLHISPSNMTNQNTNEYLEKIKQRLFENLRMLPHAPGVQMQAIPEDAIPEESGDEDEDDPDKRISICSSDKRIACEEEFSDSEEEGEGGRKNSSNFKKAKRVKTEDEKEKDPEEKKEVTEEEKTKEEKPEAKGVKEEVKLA

Plasmodium falciparum [9] = assay: Inhibition of trophozoite-stage Plasmodium falciparum HDAC in using nuclear extract assessed as H4K16 hyperacetylation at 10 times IC50 concentration incubated for 4 hrs by Western blot analysis; conditions: in the assay text read “total extract” for “nuclear extract”
In short: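 Parasites exposed 4h at 10× IC50, with CQ and 0.1% DMSO as controls. Saponin-lysed (0.15%) and extracted in Laemmli/DTT buffer; 5.10⁶ parasites loaded per lane. Blots probed with anti-H4K16Ac (1/500) and anti-H3 (1/1000). H4K16Ac band intensity normalized to H3. Three independent experiments.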

Plasmodium falciparum [10] = assay: Antiplasmodial activity against synchronized ring stage Plasmodium falciparum 3D7 assessed as parasite reduction rate in lag phase by measuring time required to achieve maximum speed of action at 10 times IC50 concentration; type: functional; in short: as §2
Histone deacetylase 2 = Histone deacetylase 2 (Homo sapiens, UniProt Q92769); assay: Inhibition of human recombinant HDAC2 using Tosyl-Gly-ProLys(Ac)-AMC as substrate measured after 60 mins by fluorescence assay
Chain of Histone deacetylase 2 (Q92769 whole entry): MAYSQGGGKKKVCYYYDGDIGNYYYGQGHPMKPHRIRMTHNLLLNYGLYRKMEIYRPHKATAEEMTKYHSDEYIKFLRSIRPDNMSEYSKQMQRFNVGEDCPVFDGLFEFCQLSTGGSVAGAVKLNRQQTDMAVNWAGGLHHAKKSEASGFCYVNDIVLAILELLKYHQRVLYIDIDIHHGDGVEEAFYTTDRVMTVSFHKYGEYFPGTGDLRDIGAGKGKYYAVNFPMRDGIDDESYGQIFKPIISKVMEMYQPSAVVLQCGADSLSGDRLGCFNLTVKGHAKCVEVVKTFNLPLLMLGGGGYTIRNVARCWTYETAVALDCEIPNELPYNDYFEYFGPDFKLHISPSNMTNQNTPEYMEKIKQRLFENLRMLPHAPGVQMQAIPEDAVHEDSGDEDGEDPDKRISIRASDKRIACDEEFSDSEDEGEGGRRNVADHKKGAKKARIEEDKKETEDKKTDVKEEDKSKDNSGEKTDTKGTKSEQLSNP

[11] = Inhibition of Plasmodium falciparum NF54 HDAC using extract measured after 60 mins by fluorescence assay

CCN(CC)CCNC(=O)c1ccc(NC(=O)CCCCCCC(=O)NO)cc1
Activity (Plasmodium falciparum [1]): Active | Activity (Plasmodium falciparum [2]): <=90% | Activity (Plasmodium falciparum [3]): Active | IC50 (Plasmodium falciparum [4]): 76 nM | IC50 (Histone deacetylase 3): 70 nM | log(activity) (Plasmodium falciparum [5]): 3.8 | IC50 (Plasmodium falciparum [6]): 41 nM | IC50 [7]: 14 nM | Activity (Plasmodium falciparum [8]): <=90% | IC50 (HepG2): 8400 nM | IC50 (Histone deacetylase 1): 70 nM | fold change (FC) (Plasmodium falciparum [9]): 6 | Time (Plasmodium falciparum [10]): 0 h | IC50 (Histone deacetylase 2): 80 nM | IC50 [11]: 380 nM

O=C(CCCCCCC(=O)Nc1ccc(C(=O)NC2CCNCC2)cc1)NO
Activity (Plasmodium falciparum [1]): Active | Activity (Plasmodium falciparum [2]): <=90% | Activity (Plasmodium falciparum [3]): Active | IC50 (Plasmodium falciparum [4]): 70 nM | IC50 (Histone deacetylase 3): 110 nM | log(activity) (Plasmodium falciparum [5]): 4.22 | IC50 (Plasmodium falciparum [6]): 52 nM | IC50 [7]: 19 nM | Activity (Plasmodium falciparum [8]): <=90% | IC50 (HepG2): 230000 nM | IC50 (Histone deacetylase 1): 150 nM | fold change (FC) (Plasmodium falciparum [9]): 6 | Time (Plasmodium falciparum [10]): 6 h | IC50 (Histone deacetylase 2): 270 nM | IC50 [11]: 480 nM
